Screening data deposited in PubChem by several laboratories.
RanGTP-Impb inh: disruptors of Ran-importin-beta complex formation – biochemical, FRET, CFP-Ran, YFP-importin-beta, homogeneous, primary screen. 300,000 tested, 1.1% active. cell-free CFP-Ran/YFP-importin-beta FRET ratio. inhibition, % (no concentration beside the values);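 active = more than half of the replicate wells show a fall in the fluorescence ratio signal beyond about 16%, limit read from the data, passing the limit was not always enough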;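 note: 0% = DMSO wells and 100% = Ran loaded with GDP instead of GTP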
Runt-CBFb FRET: inhibitors of human RUNX1 Runt domain binding to CBFb; Cerulean-Runt/Venus-CBFb FRET ratio 530/480, 1 h; AID 1496; 220,000 tested, 0.46% active; inhibition, % at 20 µM; Q01196+Q13951;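 active = inhibition over about 50% at 20 µM in the single-dose screen, limit read from the data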;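 note: 0% = DMSO wells and 100% = excess unlabeled CBFb competitor control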
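Reagent – Venus-CBFb binding partner, 100 nM · Assay system – Cerulean-tagged RUNX1 Runt domain (FRET donor) fusion protein · Input – 100 nM per protein · Incubation – two 1 h room-temperature incubations shielded from light · Measured by – FRET fluorescence · Medium – Tris buffer pH 7.5 with salts and BSA · Benchmarks – unlabeled CBFb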
Runt-SMMHC FRET: inhibitors of human RUNX1 Runt domain binding to CBFb-SMMHC | Cerulean-Runt/Venus-CBFb-SMMHC FRET ratio 530/480, 1 h | inhibition, % at 20 µM | 220,000 tested, 0.74% active | AID 1434;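 active = mean inhibition across duplicate retests at 20 µM reaching about 50%, limit read from the data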;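 note: 0% = DMSO wells and 100% = wells with excess untagged CBFb-SMMHC; inhibitors lower the FRET ratio by blocking Runt binding to CBFb-SMMHC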
Wee1 stabilizer: inhibitors of human Wee1 degradation | P30291 | HeLa Luc-Wee1K328M stability, luciferase luminescence; 100% = proteasome inhibitor MG132 effect | reporter increase, % at 5 µM | 220,000 tested, 1.2% active | AID 1321;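 active = activation above the mean of all tested compounds plus 3 SD, set per screening run, cut at about 8.8% in these data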;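 note: cells exposed to compound for 20 h before luminescence read; 0% = DMSO alone and 100% = MG132 at 30 µM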
proKLK7 act: activates the human kallikrein-7 zymogen; P49862; purified proKLK7, EDANS-DABCYL substrate fluorescence; 100% is mature enzyme control, 0% vehicle; activation, % at 7 µM; 370,000 tested, 0.9% active; AID 652039;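 active = activation above the mean of all tested compounds plus 3 SD, computed per campaign excluding outliers beyond control limits, cut at about 13% in these data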
Target sequence (P49862 whole entry, looked up): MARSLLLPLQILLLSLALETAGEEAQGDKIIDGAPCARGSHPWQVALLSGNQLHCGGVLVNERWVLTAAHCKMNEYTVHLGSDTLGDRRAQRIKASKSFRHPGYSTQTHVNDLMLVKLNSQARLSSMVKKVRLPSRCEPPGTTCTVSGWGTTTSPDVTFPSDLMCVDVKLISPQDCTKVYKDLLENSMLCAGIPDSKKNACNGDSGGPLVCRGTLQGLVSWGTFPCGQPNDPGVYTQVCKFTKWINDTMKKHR
AI-2 QS modul: modulators of Vibrio harveyi AI-2 quorum sensing system; Vibrio harveyi JMH597 AI-2 luminescence/OD600 ratio, 9 h; stronger effect = lower value; strain lacks LuxN and CqsS sensors; 0 = neutral-control median; activity change, % at 7.5 µM; 300,000 tested, 0.4% active; AID 2094; in the data active = activity change below about -75%, passing the limit was not always enough;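 note: luminescence divided by OD600 gain over 9 h not by final OD600 alone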
YIC FRET counter: counter-screen: alters YIC FRET probe signal; AID 435026; shares compounds with RanGTP-Impb inh; 1,000 tested, 40% active; IC50, µM; Purified YIC probe, intramolecular FRET ratio YFP/CFP;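 active = fitted half-maximal inhibitory concentration no more than tenfold above the top dose tested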
proKLK7 act conf: confirmation of human kallikrein-7 zymogen activators | shares compounds with proKLK7 act | purified proKLK7, EDANS-DABCYL substrate fluorescence; scaled: vehicle 0, mature enzyme 100 | activation, % at 7 µM | 3,200 tested, 68% active | AID 686949;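 active = activation, as change over the incubation, above the mean of all tested compounds plus 3 SD, cut at about 13% in these data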
EDANS-DABCYL int: counter-screen for kallikrein-7 activators: EDANS-DABCYL optical interference. shares compounds with proKLK7 act. EDANS-DABCYL substrate fluorescence interference, no enzyme, 4 h; solvent 0%, active enzyme control 100%. activation, % at 7 µM. 3,200 tested, 80% active. AID 686952;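 active = activation above the all-compound mean plus 3 SD, ignoring values outside control-based bounds, cut at about 4.8% in these data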;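 note: value is the 4 h activation minus the activation read at time zero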
* marks the source's active call; other numbers are inactive results. Hits are enriched below; roughly 2.9% of the tested compounds scored in any of these assays.

What do the screens show for `COc1cccc(-c2coc3c(C)c4oc(=O)c(CC(=O)O)c(C)c4cc23)c1`?
RanGTP-Impb inh: 23.6*; proKLK7 act: -1.7; AI-2 QS modul: 0.2; YIC FRET counter: >50

How did CCOC(=O)C1CCN(C(=O)COC(=O)c2ccc3[nH]c4c(c3c2)CCCC4)CC1 do in these assays?
RanGTP-Impb inh: 19.3*; proKLK7 act: 7.0; AI-2 QS modul: 20.3; YIC FRET counter: >50

How did CC(C)NC(=S)NC(=O)c1ccc(-c2ccccc2)cc1 do in these assays?
RanGTP-Impb inh: 0.5; Runt-CBFb FRET: -0.2; Runt-SMMHC FRET: -1.7; Wee1 stabilizer: 0.7; proKLK7 act: 0.1; AI-2 QS modul: 12.7

How did CCCOC(=S)NC(=O)c1sc2ccccc2c1Cl do in these assays?
RanGTP-Impb inh: 31.1*; Runt-CBFb FRET: 0.5; Runt-SMMHC FRET: 3.3; Wee1 stabilizer: -0.6; proKLK7 act: 0.1; AI-2 QS modul: 3.3; YIC FRET counter: >50

What do the screens show for `COCCNC(=O)/C(C#N)=C/c1cn(CC(=O)NCc2ccco2)c2ccccc12`?
RanGTP-Impb inh: 27.5*; Runt-CBFb FRET: -18.6; Runt-SMMHC FRET: 4.3; Wee1 stabilizer: 5.2; proKLK7 act: 74.8*; AI-2 QS modul: 32.5; YIC FRET counter: 44.2*; proKLK7 act conf: 7.8; EDANS-DABCYL int: 5.8*

What do the screens show for `NC(=O)c1ccccc1NC(=O)Nc1ccc(F)c(Cl)c1`?
RanGTP-Impb inh: inconclusive; Runt-CBFb FRET: 1.4; Runt-SMMHC FRET: -5.1; Wee1 stabilizer: -2.8; proKLK7 act: 1.1; AI-2 QS modul: 17.1

How did CC(C)S(=O)(=O)c1nsc2nc(=O)c(/C=C3\C=Nc4ccccc43)c(N)n12 do in these assays?
RanGTP-Impb inh: 30.5*; Runt-CBFb FRET: 35.4; Runt-SMMHC FRET: 79.8*; Wee1 stabilizer: 3.2; proKLK7 act: 0.9; AI-2 QS modul: 10.1; YIC FRET counter: 9.72*

Results for Cc1ccc(-n2c(-c3cccs3)nc3nc4ccccc4nc32)cc1 ?
RanGTP-Impb inh: 0.8; Runt-CBFb FRET: -0.2; Runt-SMMHC FRET: -86.4; Wee1 stabilizer: -2.7; proKLK7 act: -1.2; AI-2 QS modul: 6.3

How did COc1c(N2CCNC(C)C2)c(F)cc2c(=O)c(C(=O)O)cn(C3CC3)c12 (configuration not stated) do in these assays?
RanGTP-Impb inh: 7.7; AI-2 QS modul: 26.7

Results for CCC(=O)N(C)/C=C1\Sc2ccccc2C1=O ?
RanGTP-Impb inh: 19.6*; Runt-SMMHC FRET: 153.7*; Wee1 stabilizer: -0.8; proKLK7 act: 0.1; AI-2 QS modul: 5.2; YIC FRET counter: >50

How did CCOC(=O)[C@]12CCCCC/C=C\1N(Cc1ccc(OC)cc1)C(=O)[C@H]2CC(=O)NCCCCc1ccccc1 do in these assays?
proKLK7 act: 0.0

How did CC1(C)CC(=O)C=C(NNC(=O)c2ccccc2)C1 do in these assays?
RanGTP-Impb inh: inconclusive; Runt-CBFb FRET: -0.8; Runt-SMMHC FRET: 2.7; Wee1 stabilizer: -0.5; proKLK7 act: -0.3; AI-2 QS modul: 32.7

What do the screens show for `CCCCN(CC)CCNC(=O)c1cc2c(-c3ccccc3F)nn(C)c2s1`?
RanGTP-Impb inh: 2.5; proKLK7 act: 5.9; AI-2 QS modul: 11.8

What do the screens show for `OC[C@@H](O)[C@H](O)C(/C=N/Nc1ccccc1)=N\Nc1ccccc1`?
RanGTP-Impb inh: 8.6; Runt-CBFb FRET: 7.8; Runt-SMMHC FRET: 0.5; Wee1 stabilizer: -0.4; proKLK7 act: 0.3; AI-2 QS modul: 8.4

Results for Cc1ccc(S(=O)(=O)NCCc2cn3nc(C)c(C)nc3n2)cc1C ?
RanGTP-Impb inh: 20.3*; proKLK7 act: 57.9*; AI-2 QS modul: 8.8; YIC FRET counter: 25.5*; proKLK7 act conf: 41.3*; EDANS-DABCYL int: 49.3*

Results for CSc1nsc2nc(=O)c(/C=C3\C=Nc4ccccc43)c(N)n12 ?
RanGTP-Impb inh: 26.2*; Runt-CBFb FRET: 13.5; Runt-SMMHC FRET: 51.1*; Wee1 stabilizer: 0.9; proKLK7 act: 0.4; AI-2 QS modul: 8.0; YIC FRET counter: 28.2*

What do the screens show for `COc1ccc(CN=CC2=C(O)CNC2=O)cc1`?
RanGTP-Impb inh: -4.0; Runt-CBFb FRET: 0.0; Runt-SMMHC FRET: 1.5; Wee1 stabilizer: -3.3; proKLK7 act: 0.0; AI-2 QS modul: 4.0

How did CCc1ccc2oc(-c3cc(N)ccc3Cl)nc2c1 do in these assays?
RanGTP-Impb inh: 6.2; Runt-CBFb FRET: 2.9; Runt-SMMHC FRET: -2.3; Wee1 stabilizer: 1.8; proKLK7 act: -2.8; AI-2 QS modul: -1.3

Results for CCOC(=O)C1(C(=O)OCC)N=C(c2ccccc2)C=C1c1ccccc1 ?
proKLK7 act: -0.2

Results for O=C(CN(CC1CCCO1)C(=O)CNS(=O)(=O)c1ccc(Cl)cc1)NCc1ccc(F)cc1 (configuration not stated) ?
RanGTP-Impb inh: -1.5; proKLK7 act: 0.4; AI-2 QS modul: 30.5

How did COC(=O)c1c(NC(NC(=O)c2ccccc2)(C(F)(F)F)C(F)(F)F)sc2c1CCN(C)C2 do in these assays?
RanGTP-Impb inh: 47.8*; Runt-CBFb FRET: 14.2; Runt-SMMHC FRET: 61.6; Wee1 stabilizer: 3.7; proKLK7 act: -0.1; AI-2 QS modul: 33.0; YIC FRET counter: 39.6*

How did COC(=O)Cc1c(C)c2cc(Cl)c(OC(=O)c3ccco3)cc2oc1=O do in these assays?
RanGTP-Impb inh: 47.0*; Runt-CBFb FRET: 98.1*; Runt-SMMHC FRET: 141.3*; Wee1 stabilizer: -0.9; proKLK7 act: 88.2*; AI-2 QS modul: 21.8; YIC FRET counter: 20.9*; proKLK7 act conf: 397.1*; EDANS-DABCYL int: 432.2*

Results for CCn1c(SCC(=O)O)nnc1-c1ccc(S(=O)(=O)N2CCCC2)cc1 ?
RanGTP-Impb inh: -0.4; proKLK7 act: -0.3; AI-2 QS modul: 26.1

Results for COc1ccc(NC(=O)c2cc3c(=O)n4ccccc4nc3n2C)c(OC)c1 ?
RanGTP-Impb inh: 4.1; Runt-SMMHC FRET: 74.3; Wee1 stabilizer: 0.4; proKLK7 act: -6.4; AI-2 QS modul: 22.4

How did COc1cc(OC)cc(-c2cc3nc(C)cc(N4CCN(C(=O)c5ccco5)CC4)n3n2)c1 do in these assays?
RanGTP-Impb inh: 28.9*; Runt-CBFb FRET: 12.5; Runt-SMMHC FRET: 26.4; Wee1 stabilizer: 2.4; AI-2 QS modul: 1.0; YIC FRET counter: 3.68*
